According to ChEMBL document CHEMBL3351772, “Xenortide Biosynthesis by Entomopathogenic Xenorhabdus nematophila” (J Nat Prod, 2014):
Square brackets hold non-standard residues; d marks the D form. Peptide text beside a SMILES is read from it. * marks the point of attachment. NMeF = CN[C@@H](Cc1ccccc1)C(=O)O; NMeL = CN[C@@H](CC(C)C)C(=O)O; NHPhenethyl = c1ccc(CCN*)cc1; NMeV = CN[C@H](C(=O)O)C(C)C

What was measured:
[1] = test system: Trypanosoma brucei rhodesiense; experiment: Antiparasitic activity against Trypanosoma brucei rhodesiense STIB900; type: functional, organism-based
Trypanosoma cruzi = experiment: Antiparasitic activity against Trypanosoma cruzi Tulahuen C4; type: functional, organism-based
Leishmania donovani = experiment: Antiparasitic activity against Leishmania donovani; type: functional, organism-based
Method in brief: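 Leishmania donovani strain MHOM-ET-67/L82; assay run per an earlier published method.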

Plasmodium falciparum = experiment: Antiparasitic activity against Plasmodium falciparum NF54; type: functional, organism-based
L6 = experiment: Cytotoxicity against rat L6 cells; type: cell-based
Method in brief: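 Rat L6 skeletal myoblasts; cytotoxicity assay run per an earlier published method.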

Compound	IC50 [1]	IC50 (Trypanosoma cruzi)	IC50 (Leishmania donovani)	IC50 (Plasmodium falciparum)	IC50 (L6)
CN[C@H](C(=O)N(C)[C@@H](Cc1ccccc1)C(=O)NCCc1c[nH]c2ccccc12)C(C)C	4.92 µM	52.7 µM	17.3 µM	7.66 µM	85.6 µM
CN[C@H](C(=O)N(C)[C@@H](Cc1ccccc1)C(=O)NCCc1ccccc1)C(C)C (H-[NMeV]-[NMeF]-NHPhenethyl)	89.2 µM	132 µM	25 µM	> 126 µM	> 253 µM
CCCCCCCCCCCCCCCCOP(=O)([O-])OCC[N+](C)(C)C [MILTEFOSINE]			0.459 µM		
CN[C@@H](CC(C)C)C(=O)N(C)[C@@H](Cc1ccccc1)C(=O)NCCc1ccccc1 [XENORTIDE A] (H-[NMeL]-[NMeF]-NHPhenethyl)	22.5 µM	46.4 µM	124 µM	19.2 µM	116 µM
CN[C@@H](CC(C)C)C(=O)N(C)[C@@H](Cc1ccccc1)C(=O)NCCc1c[nH]c2ccccc12 [XENORTIDE B]	1.57 µM	11.7 µM	111 µM	0.76 µM	13.7 µM
